Laboratory results reported in ChEMBL document CHEMBL6071158, “Design, synthesis, and in vitro biological evaluation of meta-sulfonamidobenzamide-based antibacterial LpxH inhibitors” (Eur J Med Chem, 2024).
In brackets after ≈: the same amount, converted by molar mass.

Key:
Escherichia coli [1] = assay: Antibacterial activity against wild type Escherichia coli ATCC 25922 incubated for 16 to 20 hrs by Mueller-Hinton broth based two-fold serial dilution method; assay type: functional; conditions: time 16-20 hrs
Escherichia coli [2] = assay: Inhibition of Escherichia coli LpXH enzyme at 100 nM by colorimetric coupled enzymatic analysis relative to control
Method in brief: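 AaLpxE-coupled assay: E. coli LpxH 0.1 nM and UDP-DAGn 20 µM (final) in 20 mM Tris-HCl pH 8.0, BSA, 0.02 % Triton X-100, 1 mM MnCl₂, 1 mM DTT, 10 % DMSO; inhibitor pre-incubated with enzyme 10 min, reaction 30 min at 37 °C, EDTA quench, then LpxE 30 min; released phosphate by malachite green at 620 nm vs phosphate standard; triplicate.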

Escherichia coli [3] = assay: Antibacterial activity against efflux pump-deficient delta tolC Escherichia coli ATCC 25922 assessed as bacterial growth inhibition incubated for 16 to 20 hrs by Mueller-Hinton broth based two-fold serial dilution method; assay type: functional; conditions: time 16-20 hrs
[4] = Hemolysis activity in human RBC cells assessed as effect on hemolysis relative to control; assay type: toxicity, cell-based, Erythrocyte; conditions: human red blood cells, read-out: Activity
[5] = Cytotoxicity against human HepG2 cells assessed as inhibition of cells incubated for 72 hrs by fluorometric microculture analysis; assay type: toxicity, cell-based
Method in brief: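 HepG2 (mycoplasma-free, ≤20 passages, DMEM + 10 % FBS + pen/strep) seeded 4000/well, cultured overnight, then exposed 72 h at 37 °C, 5 % CO₂ to nine two-fold dilutions in duplicate, top 100 µM. Viability by fluorescein diacetate hydrolysis (0.5 µg/ml FDA, 50 min, ex 475/em 520 nm); survival index vs control; IC50 by non-linear regression of log concentration-effect curves. Bortezomib 2 µM positive control.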

hERG (KCNH2) [6] = target: T1, hERG (KCNH2) (Homo sapiens, UniProt Q12809); assay: Inhibition of hERG expressed in CHO cells at 10 uM by automated patch clamp analysis relative to control; assay type: toxicity, cell-based; conditions: CHO cells that express hERG
Method in brief: (§1)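 Stably expressing CHO-KV11.1 cells, automated whole-cell population patch clamp (10 cells) at 22 °C; vehicle baseline (0.43 % DMSO) then two cumulatively rising concentrations, 30 s exposure. Holding −80 mV, steps in 10 mV increments to 50 mV for 5 s, tail current at −50 mV (peak in first 90 ms, leak-subtracted); protocol every 150 s; triplicate, mean ± SEM.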

hERG (KCNH2) [7] = target: T1, hERG (KCNH2); assay: Inhibition of hERG expressed in CHO cells at 30 uM by automated patch clamp analysis relative to control; assay type: toxicity, cell-based; conditions: CHO cells that express hERG; method in brief: as §1
Escherichia coli [8] = assay: Antibacterial activity against Escherichia coli ATCC 25922 assessed as viable colonies measured after 18 to 20 hrs by Mueller-Hinton II broth assay; assay type: functional; conditions: time 18-20 hrs
Klebsiella pneumoniae [9] = assay: Antibacterial activity against Klebsiella pneumonia ATCC 13883 assessed as viable colonies measured after 18 to 20 hrs by Mueller-Hinton II broth assay; assay type: functional; conditions: time 18-20 hrs
Klebsiella pneumoniae [10] = assay: Antibacterial activity against wild type Klebsiella pneumoniae ATCC 13883 assessed as of bacterial growth incubated for 16 to 20 hrs by Mueller-Hinton broth based two-fold serial dilution method
Escherichia coli [11] = assay: Antibacterial activity against efflux-defective Escherichia coli delta tolC ATCC 25922; assay type: functional

T1 sequence (Q12809 whole entry): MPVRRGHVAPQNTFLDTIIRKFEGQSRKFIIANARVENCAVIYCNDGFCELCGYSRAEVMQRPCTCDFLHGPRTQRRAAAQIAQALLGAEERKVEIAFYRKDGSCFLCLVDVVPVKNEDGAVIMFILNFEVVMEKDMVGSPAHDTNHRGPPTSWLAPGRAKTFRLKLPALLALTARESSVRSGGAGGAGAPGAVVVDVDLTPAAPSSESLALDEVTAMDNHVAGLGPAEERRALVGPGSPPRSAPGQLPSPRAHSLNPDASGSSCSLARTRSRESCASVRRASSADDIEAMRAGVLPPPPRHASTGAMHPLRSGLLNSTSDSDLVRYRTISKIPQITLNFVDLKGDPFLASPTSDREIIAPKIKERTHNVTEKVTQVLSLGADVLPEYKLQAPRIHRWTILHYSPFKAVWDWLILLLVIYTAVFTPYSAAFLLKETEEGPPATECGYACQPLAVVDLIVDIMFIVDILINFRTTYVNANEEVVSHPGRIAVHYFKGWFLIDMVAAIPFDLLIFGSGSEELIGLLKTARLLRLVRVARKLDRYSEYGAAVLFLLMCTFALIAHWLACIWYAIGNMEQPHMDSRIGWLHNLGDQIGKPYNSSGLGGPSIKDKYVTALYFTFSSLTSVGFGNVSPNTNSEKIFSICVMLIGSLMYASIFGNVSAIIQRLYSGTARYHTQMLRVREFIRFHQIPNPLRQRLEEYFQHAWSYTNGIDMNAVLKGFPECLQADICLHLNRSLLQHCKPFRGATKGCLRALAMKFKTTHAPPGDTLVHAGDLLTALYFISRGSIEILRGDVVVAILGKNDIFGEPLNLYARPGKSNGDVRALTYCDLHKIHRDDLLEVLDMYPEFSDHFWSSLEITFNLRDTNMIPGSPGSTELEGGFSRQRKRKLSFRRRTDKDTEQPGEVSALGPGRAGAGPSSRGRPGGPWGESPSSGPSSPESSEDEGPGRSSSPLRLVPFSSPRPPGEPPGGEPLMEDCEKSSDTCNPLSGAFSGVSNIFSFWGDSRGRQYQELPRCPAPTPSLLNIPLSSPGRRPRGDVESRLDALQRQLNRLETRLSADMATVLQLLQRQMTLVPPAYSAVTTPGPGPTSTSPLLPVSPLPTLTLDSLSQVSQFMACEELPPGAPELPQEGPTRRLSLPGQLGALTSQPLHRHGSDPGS

SMILES | MIC (Escherichia coli [1]) | inhibition (Escherichia coli [2]) | MIC (Escherichia coli [3]) | hemolysis [4] | IC50 at 72 h [5] | inhibition at 10 µM (hERG (KCNH2) [6]) | inhibition at 30 µM (hERG (KCNH2) [7]) | MIC (Escherichia coli [8]) | MIC (Klebsiella pneumoniae [9]) | MIC (Klebsiella pneumoniae [10]) | MIC (Escherichia coli [11])
CS(=O)(=O)Nc1ccccc1C(=O)Nc1ccc(S(=O)(=O)N2CCN(c3cc(Cl)cc(Cl)c3)CC2)cc1 | 64 µg/mL (≈ 110 µM) |  |  |  |  |  |  |  |  |  | 
Cc1cc(C#N)nc(N2CCN(S(=O)(=O)c3ccc(NC(=O)c4cc(CNC[C@H]5C[C@@H]5N)ccc4N(C)S(C)(=O)=O)cc3)CC2)n1 | 2 µg/mL (≈ 2.99 µM) | 100% | ≤ 0.125 µg/mL | 0.35% | 47 µM | 9% | 28% | 2 µg/mL (≈ 2.99 µM) | 0.5 µg/mL (≈ 0.749 µM) | 0.5 µg/mL (≈ 0.749 µM) | 
CC(=O)N1CCc2cc(S(=O)(=O)N3CCN(c4cccc(C(F)(F)F)c4)CC3)ccc21 |  |  |  |  |  |  |  |  |  |  | 0.25 µg/mL (≈ 0.551 µM)
Cc1cc(C#N)nc(N2CCN(S(=O)(=O)c3ccc(NC(=O)c4cc(CNCCCN)cc(NS(C)(=O)=O)c4)cc3)CC2)n1 | 8 µg/mL (≈ 12.5 µM) | 63% | 0.5 µg/mL (≈ 0.779 µM) | 0.08% | > 100 µM | 3% | 9% |  |  | 4 µg/mL (≈ 6.23 µM) | 
CN(c1ccccc1C(=O)Nc1ccc(S(=O)(=O)N2CCN(c3cc(Cl)cc(Cl)c3)CC2)cc1)S(C)(=O)=O | 1 µg/mL (≈ 1.67 µM) |  |  |  |  |  |  |  |  |  | 
Cc1cc(C#N)nc(N2CCN(S(=O)(=O)c3ccc(NC(=O)c4cc(CN5CC(CN)C5)cc(NS(C)(=O)=O)c4)cc3)CC2)n1 | 16 µg/mL (≈ 24.5 µM) | 89% | 0.25 µg/mL (≈ 0.382 µM) | 0.06% |  | 4% | 7% |  |  | 4 µg/mL (≈ 6.12 µM) | 
Cc1cc(C#N)nc(N2CCN(S(=O)(=O)c3ccc(NC(=O)c4cccc(NS(C)(=O)=O)c4)cc3)CC2)n1 | 4 µg/mL (≈ 7.2 µM) | 75% | 0.125 µg/mL (≈ 0.225 µM) | 0.05% |  | 3% | 12% |  |  | 2 µg/mL (≈ 3.6 µM) | 
Cc1cc(C#N)nc(N2CCN(S(=O)(=O)c3ccc(NC(=O)c4cc(Cl)nc(NS(C)(=O)=O)c4)cc3)CC2)n1 | 8 µg/mL (≈ 13.5 µM) | 54% | ≤ 0.125 µg/mL | 0.02% | > 50 µM | 2% | 0% |  |  | 4 µg/mL (≈ 6.77 µM) | 
Cc1cc(C#N)nc(N2CCN(S(=O)(=O)c3ccc(NC(=O)c4cc(NS(C)(=O)=O)cc(N5CC(CN)C5)c4)cc3)CC2)n1 | 64 µg/mL (≈ 100 µM) | 92% | 0.25 µg/mL (≈ 0.391 µM) | 0.12% | > 100 µM | 5% | 9% |  |  | 32 µg/mL (≈ 50 µM) | 
Cc1cc(C#N)nc(N2CCN(S(=O)(=O)c3ccc(NC(=O)c4cc(NS(C)(=O)=O)nc(N5CC(CN)C5)c4)cc3)CC2)n1 | 8 µg/mL (≈ 12.5 µM) | 80% | 0.5 µg/mL (≈ 0.78 µM) | 0.12% | > 100 µM | 1% | 0% |  |  | 4 µg/mL (≈ 6.24 µM) | 
NC(=O)[C@H]1CC[C@H](C(F)(F)c2cc(Cl)nc(N3CCN(S(=O)(=O)c4ccc(N5C[C@@H](N)CC5=O)cc4)CC3)c2)CC1 | 0.3 µg/mL (≈ 0.491 µM) |  |  |  |  |  |  |  |  |  | 
CS(=O)(=O)Nc1cccc(C(=O)Nc2ccc(S(=O)(=O)N3CCN(c4cc(Cl)cc(Cl)c4)CC3)cc2)c1 | 4 µg/mL (≈ 6.85 µM) |  | 0.125 µg/mL (≈ 0.214 µM) |  |  |  |  |  |  |  | 
Cc1cc(C#N)nc(N2CCN(S(=O)(=O)c3ccc(NC(=O)c4cc(C=C5CNC5)cc(NS(C)(=O)=O)c4)cc3)CC2)n1 | 64 µg/mL (≈ 103 µM) | 86% | 0.5 µg/mL (≈ 0.803 µM) | 0.17% | > 100 µM | 4% | 24% |  |  | 16 µg/mL (≈ 25.7 µM) | 
CN(c1cccc(C(=O)Nc2ccc(S(=O)(=O)N3CCN(c4cc(Cl)cc(Cl)c4)CC3)cc2)c1)S(C)(=O)=O | 64 µg/mL (≈ 107 µM) |  | 0.125 µg/mL (≈ 0.209 µM) |  |  |  |  |  |  |  | 
Cc1cc(C#N)nc(N2CCN(S(=O)(=O)c3ccc(NC(=O)c4ccccc4N(C)S(C)(=O)=O)cc3)CC2)n1 | 2 µg/mL (≈ 3.51 µM) | 100% | ≤ 0.125 µg/mL | 0.05% | 29 µM | 14% | 24% |  |  | 2 µg/mL (≈ 3.51 µM) | 
Cc1cc(C#N)nc(N2CCN(S(=O)(=O)c3ccc(NC(=O)c4cc(CN5CC(CN)C5)ccc4N(C)S(C)(=O)=O)cc3)CC2)n1 | 2 µg/mL (≈ 2.99 µM) | 71% | ≤ 0.125 µg/mL | 0.13% | 54 µM | 5% | 16% |  |  | 0.5 µg/mL (≈ 0.749 µM) | 
Cc1cc(C#N)nc(N2CCN(S(=O)(=O)c3ccc(NC(=O)c4cc(CNCCCN)ccc4N(C)S(C)(=O)=O)cc3)CC2)n1 | 2 µg/mL (≈ 3.05 µM) | 69% | ≤ 0.125 µg/mL | 0.06% | 55 µM | 4% | 11% |  |  | 1 µg/mL (≈ 1.52 µM) | 
